ChEMBL document CHEMBL3286116, “Synthesis, biological evaluation and structure-activity correlation study of a series of imidazol-based compounds as Candida albicans inhibitors” (Eur J Med Chem, 2014)
≈ marks a conversion by molar mass, not a printed value.

Tests used:
Assay type in all cases: functional
Candida albicans [1] = experiment: Antifungal activity against Candida albicans ATCC 90028 after 48 hrs by CLSI broth microdilution method; conditions: ATCC 90028, 48 h
In short: (§1)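 Yeast CLSI broth microdilution (M27-A3). Compounds dissolved in DMSO at 100× the top test concentration, then diluted as serial two-fold dilutions in RPMI 1640 to final 0.125–64. Inoculum was 1.0–1.5 × 10^3 cells mL−1, incubated at 35 °C and read for growth at 48 h. MIC is the lowest concentration giving ≥50% growth inhibition versus growth control. Reported as the median of five replicates and as the geometric mean.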

Candida albicans [2] = experiment: Antifungal activity against Candida albicans ATCC 20891 after 48 hrs by CLSI broth microdilution method; conditions: ATCC 20891, 48 h; in short: as §1
Candida albicans [3] = experiment: Antifungal activity against Candida albicans PMC 1011 after 48 hrs by CLSI broth microdilution method; conditions: PMC 1011, 48 h; in short: as §1
Pichia kudriavzevii [4] = experiment: Antifungal activity against Candida krusei DSM 6128 after 48 hrs by CLSI broth microdilution method; conditions: DSM 6128, 48 h; in short: as §1
Pichia kudriavzevii [5] = experiment: Antifungal activity against Candida krusei PMC 0613 after 48 hrs by CLSI broth microdilution method; conditions: PMC 0613, 48 h; in short: as §1
Candida tropicalis [6] = experiment: Antifungal activity against Candida tropicalis PMC 0910 after 48 hrs by CLSI broth microdilution method; conditions: PMC 0910, 48 h; in short: as §1
Candida tropicalis [7] = experiment: Antifungal activity against Candida tropicalis DSM 11953 after 48 hrs by CLSI broth microdilution method; conditions: DSM 11953, 48 h; in short: as §1
Candida parapsilosis [8] = experiment: Antifungal activity against Candida parapsilosis DSM 11224 after 48 hrs by CLSI broth microdilution method; conditions: Lodderomyces parapsilosis, DSM 11224, 48 h; in short: as §1
Candida parapsilosis [9] = experiment: Antifungal activity against Candida parapsilosis ATCC 22019 after 48 hrs by CLSI broth microdilution method; conditions: Lodderomyces parapsilosis, ATCC 22019, 48 h; in short: as §1
Nakaseomyces glabratus [10] = experiment: Antifungal activity against Candida glabrata PMC 0805 after 48 hrs by CLSI broth microdilution method; conditions: PMC 0805, 48 h; in short: as §1
Nakaseomyces glabratus [11] = experiment: Antifungal activity against Candida glabrata PMC 0807 after 48 hrs by CLSI broth microdilution method; conditions: PMC 0807, 48 h; in short: as §1
Cryptococcus neoformans [12] = experiment: Antifungal activity against Cryptococcus neoformans PMC 2123 after 72 hrs by CLSI broth microdilution method; conditions: PMC 2123, 72 h
In short: (§2)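 Cryptococcus neoformans tested by CLSI broth microdilution in RPMI 1640, with serial two-fold dilutions from DMSO stocks at 100× the top concentration, final 0.125–64. Inoculum was 1.0–1.5 × 10^3 cells mL−1 at 35 °C, with growth read at 72 h. MIC is the lowest concentration with ≥50% growth inhibition versus control. Median of five replicates, plus geometric mean.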

Cryptococcus neoformans [13] = experiment: Antifungal activity against Cryptococcus neoformans PMC 2136 after 72 hrs by CLSI broth microdilution method; conditions: PMC 2136, 72 h; in short: as §2
Cryptococcus neoformans [14] = experiment: Antifungal activity against Cryptococcus neoformans PMC 2115 after 72 hrs by CLSI broth microdilution method; conditions: PMC 2115, 72 h; in short: as §2
Cryptococcus neoformans [15] = experiment: Antifungal activity against Cryptococcus neoformans PMC 2103 after 72 hrs by CLSI broth microdilution method; conditions: PMC 2103, 72 h; in short: as §2
Cryptococcus neoformans [16] = experiment: Antifungal activity against Cryptococcus neoformans PMC 2107 after 72 hrs by CLSI broth microdilution method; conditions: PMC 2107, 72 h; in short: as §2
Cryptococcus neoformans [17] = experiment: Antifungal activity against Cryptococcus neoformans PMC 2102 after 72 hrs by CLSI broth microdilution method; conditions: PMC 2102, 72 h; in short: as §2
Cryptococcus neoformans [18] = experiment: Antifungal activity against Cryptococcus neoformans DSM 11959 after 72 hrs by CLSI broth microdilution method; conditions: DSM 11959, 72 h; in short: as §2
Cryptococcus neoformans [19] = experiment: Antifungal activity against Cryptococcus neoformans PMC 2111 after 72 hrs by CLSI broth microdilution method; conditions: PMC 2111, 72 h; in short: as §2
[20] = tested on: Trichophyton mentagrophytes; experiment: Antifungal activity against Trichophyton mentagrophytes DSM 4870 after 72 hrs by CLSI broth microdilution method; conditions: DSM 4870, 72 h
In short: (§3)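 Dermatophytes tested by CLSI broth microdilution for filamentous fungi (M38-A2). Serial two-fold dilutions of DMSO-dissolved compound in RPMI 1640, final 0.125–64. Inoculum was 0.4–5 × 10^4 CFU mL−1, incubated at 35 °C and read at 72 h. MIC80 is the lowest concentration giving ≥80% growth inhibition versus growth control. Median of five replicates, plus geometric mean.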

[21] = tested on: Trichophyton mentagrophytes; experiment: Antifungal activity against Trichophyton mentagrophytes PMC 6515 after 72 hrs by CLSI broth microdilution method; conditions: PMC 6515, 72 h; in short: as §3
[22] = tested on: Trichophyton mentagrophytes; experiment: Antifungal activity against Trichophyton mentagrophytes PMC 6531 after 72 hrs by CLSI broth microdilution method; conditions: PMC 6531, 72 h; in short: as §3
[23] = tested on: Trichophyton mentagrophytes; experiment: Antifungal activity against Trichophyton mentagrophytes PMC 6509 after 72 hrs by CLSI broth microdilution method; conditions: PMC 6509, 72 h; in short: as §3
[24] = tested on: Trichophyton mentagrophytes; experiment: Antifungal activity against Trichophyton mentagrophytes PMC 6503 after 72 hrs by CLSI broth microdilution method; conditions: PMC 6503, 72 h; in short: as §3
[25] = tested on: Trichophyton mentagrophytes; experiment: Antifungal activity against Trichophyton mentagrophytes PMC 6552 after 72 hrs by CLSI broth microdilution method; conditions: PMC 6552, 72 h; in short: as §3
Nannizzia gypsea [26] = experiment: Antifungal activity against Microsporum gypseum PMC 7303 after 72 hrs by CLSI broth microdilution method; conditions: PMC 7303, 72 h; in short: as §3
Nannizzia gypsea [27] = experiment: Antifungal activity against Microsporum gypseum PMC 7331 after 72 hrs by CLSI broth microdilution method; conditions: PMC 7331, 72 h; in short: as §3
Nannizzia gypsea [28] = experiment: Antifungal activity against Microsporum gypseum DSM 3824 after 72 hrs by CLSI broth microdilution method; conditions: DSM 3824, 72 h; in short: as §3
Candida albicans [29] = experiment: Antifungal activity against Candida albicans ATCC 24433 after 48 hrs by CLSI broth microdilution method; conditions: ATCC 24433, 48 h; in short: as §1
Candida albicans [30] = experiment: Antifungal activity against Candida albicans ATCC 3153 after 48 hrs by CLSI broth microdilution method; conditions: ATCC 3153, 48 h; in short: as §1
Candida albicans [31] = experiment: Antifungal activity against Candida albicans ATCC 10231 after 48 hrs by CLSI broth microdilution method; conditions: ATCC 10231, 48 h; in short: as §1
Candida albicans [32] = experiment: Antifungal activity against Candida albicans ATCC 76615 after 48 hrs by CLSI broth microdilution method; conditions: ATCC 76615, 48 h; in short: as §1
Candida albicans [33] = experiment: Antifungal activity against Candida albicans ATCC 10261 after 48 hrs by CLSI broth microdilution method; conditions: ATCC 10261, 48 h; in short: as §1

`O=C(OC(Cn1ccnc1)c1ccc(F)cc1)N1CCN(c2ncccc2[N+](=O)[O-])CC1` (stereo unspecified) gave an MIC50 (Candida albicans [1]) of 4 µg/mL (≈ 9.08 µM), an MIC50 (Candida albicans [2]) of 8 µg/mL (≈ 18.2 µM) and an MIC50 (Candida albicans [3]) of 4 µg/mL (≈ 9.08 µM). The MIC50 (Pichia kudriavzevii [4]) was 16 µg/mL (≈ 36.3 µM), the MIC50 (Pichia kudriavzevii [5]) was 4 µg/mL (≈ 9.08 µM) and the MIC50 (Candida tropicalis [6]) was 16 µg/mL (≈ 36.3 µM). It also gave an MIC50 (Candida tropicalis [7]) of 32 µg/mL (≈ 72.7 µM), an MIC50 (Candida parapsilosis [8]) of 2 µg/mL (≈ 4.54 µM) and an MIC50 (Candida parapsilosis [9]) of 16 µg/mL (≈ 36.3 µM). For the same compound, the MIC50 (Nakaseomyces glabratus [10]) was 8 µg/mL (≈ 18.2 µM), the MIC50 (Nakaseomyces glabratus [11]) was 32 µg/mL (≈ 72.7 µM) and the MIC50 (Cryptococcus neoformans [12]) was 16 µg/mL (≈ 36.3 µM). The MIC50 (Cryptococcus neoformans [13]) was 2 µg/mL (≈ 4.54 µM), the MIC50 (Cryptococcus neoformans [14]) was 16 µg/mL (≈ 36.3 µM) and the MIC50 (Cryptococcus neoformans [15]) was 2 µg/mL (≈ 4.54 µM). It also gave an MIC50 (Cryptococcus neoformans [16]) of 1 µg/mL (≈ 2.27 µM), an MIC50 (Cryptococcus neoformans [17]) of 8 µg/mL (≈ 18.2 µM) and an MIC50 (Cryptococcus neoformans [18]) of 4 µg/mL (≈ 9.08 µM). It also gave an MIC50 (Cryptococcus neoformans [19]) of 8 µg/mL (≈ 18.2 µM), an MIC80 [20] of 32 µg/mL (≈ 72.7 µM) and an MIC80 [21] of 32 µg/mL (≈ 72.7 µM). The MIC80 [22] was 32 µg/mL (≈ 72.7 µM), the MIC80 [23] was 64 µg/mL (≈ 145 µM) and the MIC80 [24] was 32 µg/mL (≈ 72.7 µM). For the same compound, the MIC80 [25] was 32 µg/mL (≈ 72.7 µM), the MIC80 (Nannizzia gypsea [26]) was 64 µg/mL (≈ 145 µM) and the MIC80 (Nannizzia gypsea [27]) was 32 µg/mL (≈ 72.7 µM). For the same compound, the MIC80 (Nannizzia gypsea [28]) was 32 µg/mL (≈ 72.7 µM), the MIC50 (Candida albicans [29]) was 8 µg/mL (≈ 18.2 µM) and the MIC50 (Candida albicans [30]) was 16 µg/mL (≈ 36.3 µM). For the same compound, the MIC50 (Candida albicans [31]) was 16 µg/mL (≈ 36.3 µM), the MIC50 (Candida albicans [32]) was 64 µg/mL (≈ 145 µM) and the MIC50 (Candida albicans [33]) was 8 µg/mL (≈ 18.2 µM).

With `O=C(OC(Cn1ccnc1)c1ccc(Cl)cc1)N1CCN(C(=O)c2ccco2)CC1` (stereo unspecified) the MIC50 (Candida albicans [1]) was 32 µg/mL (≈ 74.6 µM), the MIC50 (Candida albicans [2]) was 64 µg/mL (≈ 149 µM) and the MIC50 (Candida albicans [3]) was 128 µg/mL (≈ 298 µM). For the same compound, the MIC50 (Pichia kudriavzevii [4]) was 128 µg/mL (≈ 298 µM), the MIC50 (Pichia kudriavzevii [5]) was 128 µg/mL (≈ 298 µM) and the MIC50 (Candida tropicalis [6]) was 128 µg/mL (≈ 298 µM). It also gave an MIC50 (Candida tropicalis [7]) of 128 µg/mL (≈ 298 µM), an MIC50 (Candida parapsilosis [8]) of 128 µg/mL (≈ 298 µM) and an MIC50 (Candida parapsilosis [9]) of 128 µg/mL (≈ 298 µM). The MIC50 (Nakaseomyces glabratus [10]) was 128 µg/mL (≈ 298 µM), the MIC50 (Nakaseomyces glabratus [11]) was 128 µg/mL (≈ 298 µM) and the MIC50 (Cryptococcus neoformans [12]) was 32 µg/mL (≈ 74.6 µM). The MIC50 (Cryptococcus neoformans [13]) was 128 µg/mL (≈ 298 µM), the MIC50 (Cryptococcus neoformans [14]) was 128 µg/mL (≈ 298 µM) and the MIC50 (Cryptococcus neoformans [15]) was 128 µg/mL (≈ 298 µM). The MIC50 (Cryptococcus neoformans [16]) was 32 µg/mL (≈ 74.6 µM), the MIC50 (Cryptococcus neoformans [17]) was 128 µg/mL (≈ 298 µM) and the MIC50 (Cryptococcus neoformans [18]) was 128 µg/mL (≈ 298 µM). The MIC50 (Cryptococcus neoformans [19]) was 128 µg/mL (≈ 298 µM), the MIC80 [20] was 128 µg/mL (≈ 298 µM) and the MIC80 [21] was 128 µg/mL (≈ 298 µM). The MIC80 [22] was 128 µg/mL (≈ 298 µM), the MIC80 [23] was 128 µg/mL (≈ 298 µM) and the MIC80 [24] was 128 µg/mL (≈ 298 µM). The MIC80 [25] was 128 µg/mL (≈ 298 µM), the MIC80 (Nannizzia gypsea [26]) was 128 µg/mL (≈ 298 µM) and the MIC80 (Nannizzia gypsea [27]) was 128 µg/mL (≈ 298 µM). For the same compound, the MIC80 (Nannizzia gypsea [28]) was 128 µg/mL (≈ 298 µM), the MIC50 (Candida albicans [29]) was 128 µg/mL (≈ 298 µM) and the MIC50 (Candida albicans [30]) was 32 µg/mL (≈ 74.6 µM). It also gave an MIC50 (Candida albicans [31]) of 64 µg/mL (≈ 149 µM), an MIC50 (Candida albicans [32]) of 64 µg/mL (≈ 149 µM) and an MIC50 (Candida albicans [33]) of 32 µg/mL (≈ 74.6 µM).
